In brackets after ≈: the same amount, converted by molar mass.
Assays:
Format in all cases: functional
[1] = system: Parabacteroides distasonis; test: Antimicrobial activity against Bacteroides distasonis under anaerobic conditions after 44 hrs by CLSI-M11-47 protocol based agar dilution method
How it was run: (§1)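 Reference agar dilution per CLSI M11-A7 with plates made on test day. Clinical isolates were stored at −70°C in 20% skim milk, subcultured twice, and 48-h cell paste was suspended in brucella broth to 0.5 McFarland. About 10^5 CFU/spot was applied with a Steers replicator. Plates were incubated 44 h at 37°C anaerobically. MIC was the lowest concentration giving complete inhibition or marked growth reduction versus the drug-free control.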

[2] = system: Bacteroides ovatus; test: Antimicrobial activity against Bacteroides ovatus under anaerobic conditions after 44 hrs by CLSI-M11-47 protocol based agar dilution method; how it was run: as §1
[3] = system: Bacteroides uniformis; test: Antimicrobial activity against Bacteroides uniformis under anaerobic conditions after 44 hrs by CLSI-M11-47 protocol based agar dilution method; how it was run: as §1
[4] = system: Prevotella bivia; test: Antimicrobial activity against Prevotella bivia under anaerobic conditions after 44 hrs by CLSI-M11-47 protocol based agar dilution method
How it was run: (§2)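 Clinical isolates were stored at −70°C in 20% skim milk and identified phenotypically or by partial 16S rRNA sequencing. Each strain was subcultured twice from frozen stock. Cell paste from 48-h cultures was suspended in brucella broth to a 0.5 McFarland standard. About 10^5 CFU per spot were applied by Steers replicator to agar dilution plates prepared on the day of testing. Plates were incubated 44 h at 37°C in an anaerobic chamber. MIC was taken as the lowest concentration giving complete inhibition or marked reduction of growth versus the drug-free control.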

[5] = system: Prevotella corporis; test: Antimicrobial activity against Prevotella corporis under anaerobic conditions after 44 hrs by CLSI-M11-47 protocol based agar dilution method; how it was run: as §2
[6] = system: Prevotella denticola; test: Antimicrobial activity against Prevotella denticola under anaerobic conditions after 44 hrs by CLSI-M11-47 protocol based agar dilution method; how it was run: as §2
[7] = system: Prevotella disiens; test: Antimicrobial activity against Prevotella disiens under anaerobic conditions after 44 hrs by CLSI-M11-47 protocol based agar dilution method; how it was run: as §2
[8] = system: Hoylesella loescheii; test: Antimicrobial activity against Prevotella loescheii under anaerobic conditions after 44 hrs by CLSI-M11-47 protocol based agar dilution method; how it was run: as §2
[9] = system: Prevotella tannerae; test: Antimicrobial activity against Prevotella tannerae under anaerobic conditions after 44 hrs by CLSI-M11-47 protocol based agar dilution method; settings: Alloprevotella tannerae; how it was run: as §2
[10] = system: Porphyromonas asaccharolytica; test: Antimicrobial activity against Porphyromonas asaccharolyticus under anaerobic conditions after 44 hrs by CLSI-M11-47 protocol based agar dilution method; how it was run: as §2
[11] = system: Porphyromonas somerae; test: Antimicrobial activity against Porphyromonas somerae under anaerobic conditions after 44 hrs by CLSI-M11-47 protocol based agar dilution method; how it was run: as §2
[12] = system: Fusobacterium necrophorum; test: Antimicrobial activity against Fusobacterium necrophorum under anaerobic conditions after 44 hrs by CLSI-M11-47 protocol based agar dilution method; how it was run: as §1
[13] = system: Fusobacterium mortiferum; test: Antimicrobial activity against Fusobacterium mortiferum under anaerobic conditions after 44 hrs by CLSI-M11-47 protocol based agar dilution method; how it was run: as §1
[14] = system: Anaerococcus tetradius; test: Antimicrobial activity against Anaerococcus tetradius under anaerobic conditions after 44 hrs by CLSI-M11-47 protocol based agar dilution method; how it was run: as §1
[15] = system: Parvimonas micra; test: Antimicrobial activity against Parvimonas micra under anaerobic conditions after 44 hrs by CLSI-M11-47 protocol based agar dilution method; how it was run: as §2
[16] = system: Anaerococcus octavius; test: Antimicrobial activity against Anaerococcus octavius under anaerobic conditions after 44 hrs by CLSI-M11-47 protocol based agar dilution method; how it was run: as §1
[17] = system: Gemella sanguinis; test: Antimicrobial activity against Gemella sanguinis under anaerobic conditions after 44 hrs by CLSI-M11-47 protocol based agar dilution method; how it was run: as §2
[18] = system: Peptoniphilus harei; test: Antimicrobial activity against Peptoniphilus harei under anaerobic conditions after 44 hrs by CLSI-M11-47 protocol based agar dilution method; how it was run: as §2
[19] = system: Actinomyces turicensis; test: Antimicrobial activity against Actinomyces turicensis under anaerobic conditions after 44 hrs by CLSI-M11-47 protocol based agar dilution method; settings: Schaalia turicensis; how it was run: as §1
[20] = system: Collinsella aerofaciens; test: Antimicrobial activity against Colinsella aerofaciens under anaerobic conditions after 44 hrs by CLSI-M11-47 protocol based agar dilution method; how it was run: as §1
[21] = system: Solobacterium moorei; test: Antimicrobial activity against Solobacterium moorei under anaerobic conditions after 44 hrs by CLSI-M11-47 protocol based agar dilution method; how it was run: as §2
[22] = system: Lacticaseibacillus casei; test: Antimicrobial activity against Lactobacillus casei under anaerobic conditions after 44 hrs by CLSI-M11-47 protocol based agar dilution method; how it was run: as §2
[23] = system: Lacticaseibacillus rhamnosus; test: Antimicrobial activity against Lactobacillus rhamnosus under anaerobic conditions after 44 hrs by CLSI-M11-47 protocol based agar dilution method; how it was run: as §2
[24] = system: Clostridium citroniae; test: Antimicrobial activity against Clostridium citroniae under anaerobic conditions after 44 hrs by CLSI-M11-47 protocol based agar dilution method; settings: Enterocloster citroniae; how it was run: as §1
[25] = system: Clostridium baratii; test: Antimicrobial activity against Clostridium baratii under anaerobic conditions after 44 hrs by CLSI-M11-47 protocol based agar dilution method
[26] = system: Paraclostridium bifermentans; test: Antimicrobial activity against Clostridium bifermentans under anaerobic conditions after 44 hrs by CLSI-M11-47 protocol based agar dilution method; how it was run: as §1
[27] = system: Clostridium butyricum; test: Antimicrobial activity against Clostridium butyricum under anaerobic conditions after 44 hrs by CLSI-M11-47 protocol based agar dilution method
[28] = system: Clostridium cadaveris; test: Antimicrobial activity against Clostridium cadaveris under anaerobic conditions after 44 hrs by CLSI-M11-47 protocol based agar dilution method; how it was run: as §1
[29] = system: Clostridium hylemonae; test: Antimicrobial activity against Clostridium hylemonae under anaerobic conditions after 44 hrs by CLSI-M11-47 protocol based agar dilution method; how it was run: as §1
[30] = system: Paeniclostridium sordellii; test: Antimicrobial activity against Clostridium sordellii under anaerobic conditions after 44 hrs by CLSI-M11-47 protocol based agar dilution method; settings: Paraclostridium sordellii; how it was run: as §1
[31] = system: Clostridium subterminale; test: Antimicrobial activity against Clostridium subterminale under anaerobic conditions after 44 hrs by CLSI-M11-47 protocol based agar dilution method; how it was run: as §1
[32] = system: Clostridium tertium; test: Antimicrobial activity against Clostridium tertium under anaerobic conditions after 44 hrs by CLSI-M11-47 protocol based agar dilution method; how it was run: as §1

**Q.** Which results are given for `CO/N=C(\C(=O)N[C@@H]1C(=O)N2C(C(=O)O)=C(CSc3nc(=O)c(O)nn3C)CS[C@H]12)c1csc(N)n1` [CEFTRIAXONE]?
**A.** MIC50 [1]: > 64 µg/mL; MIC90 [1]: > 64 µg/mL; MIC50 [2]: > 64 µg/mL; MIC90 [2]: > 64 µg/mL; MIC50 [3]: > 64 µg/mL; MIC90 [3]: > 64 µg/mL; MIC50 [4]: 2 µg/mL (≈ 3.61 µM); MIC90 [4]: > 64 µg/mL; MIC50 [5]: 1 µg/mL (≈ 1.8 µM); MIC90 [5]: 8 µg/mL (≈ 14.4 µM); MIC50 [6]: 1 µg/mL (≈ 1.8 µM); MIC90 [6]: 8 µg/mL (≈ 14.4 µM); MIC50 [7]: 1 µg/mL (≈ 1.8 µM); MIC90 [7]: 8 µg/mL (≈ 14.4 µM); MIC50 [8]: 1 µg/mL (≈ 1.8 µM); MIC90 [8]: 8 µg/mL (≈ 14.4 µM); MIC50 [9]: 1 µg/mL (≈ 1.8 µM); MIC90 [9]: 8 µg/mL (≈ 14.4 µM); MIC50 [10]: 0.06 µg/mL (≈ 0.108 µM); MIC90 [10]: 0.06 µg/mL (≈ 0.108 µM); MIC50 [11]: 0.015 µg/mL (≈ 0.027 µM); MIC90 [11]: 64 µg/mL (≈ 115 µM); MIC50 [12]: 0.015 µg/mL (≈ 0.027 µM); MIC90 [12]: 0.03 µg/mL (≈ 0.0541 µM); MIC50 [13]: > 64 µg/mL; MIC90 [13]: > 64 µg/mL; MIC50 [14]: 0.25 µg/mL (≈ 0.451 µM); MIC90 [14]: 0.5 µg/mL (≈ 0.902 µM); MIC50 [15]: 0.5 µg/mL (≈ 0.902 µM); MIC90 [15]: 1 µg/mL (≈ 1.8 µM); MIC50 [16]: 0.25 µg/mL (≈ 0.451 µM); MIC90 [16]: 16 µg/mL (≈ 28.9 µM); MIC50 [17]: 0.25 µg/mL (≈ 0.451 µM); MIC90 [17]: 16 µg/mL (≈ 28.9 µM); MIC50 [18]: 0.25 µg/mL (≈ 0.451 µM); MIC90 [18]: 16 µg/mL (≈ 28.9 µM); MIC50 [19]: 0.125 µg/mL (≈ 0.225 µM); MIC90 [19]: 0.5 µg/mL (≈ 0.902 µM); MIC50 [20]: 0.5 µg/mL (≈ 0.902 µM); MIC90 [20]: 2 µg/mL (≈ 3.61 µM); MIC50 [21]: 0.5 µg/mL (≈ 0.902 µM); MIC90 [21]: 2 µg/mL (≈ 3.61 µM); MIC50 [22]: 32 µg/mL (≈ 57.7 µM); MIC90 [22]: 64 µg/mL (≈ 115 µM); MIC50 [23]: 32 µg/mL (≈ 57.7 µM); MIC90 [23]: 64 µg/mL (≈ 115 µM); MIC50 [24]: 4 µg/mL (≈ 7.21 µM); MIC90 [24]: 32 µg/mL (≈ 57.7 µM); MIC50 [25]: 2 µg/mL (≈ 3.61 µM); MIC90 [25]: 64 µg/mL (≈ 115 µM); MIC50 [26]: 2 µg/mL (≈ 3.61 µM); MIC90 [26]: 64 µg/mL (≈ 115 µM); MIC50 [27]: 2 µg/mL (≈ 3.61 µM); MIC90 [27]: 64 µg/mL (≈ 115 µM); MIC50 [28]: 2 µg/mL (≈ 3.61 µM); MIC90 [28]: 64 µg/mL (≈ 115 µM); MIC50 [29]: 2 µg/mL (≈ 3.61 µM); MIC90 [29]: 64 µg/mL (≈ 115 µM); MIC50 [30]: 2 µg/mL (≈ 3.61 µM); MIC90 [30]: 64 µg/mL (≈ 115 µM); MIC50 [31]: 2 µg/mL (≈ 3.61 µM); MIC90 [31]: 64 µg/mL (≈ 115 µM); MIC50 [32]: 2 µg/mL (≈ 3.61 µM); MIC90 [32]: 64 µg/mL (≈ 115 µM)

— ChEMBL document CHEMBL1255409, “In vitro activity of ceftaroline against 623 diverse strains of anaerobic bacteria” (2010)
